Data on 167 variants can be found in the RNAGym collection of RNA variant scans (doi:10.1126/science.aae0568).

This sample holds only a part of the variants without activity. Some results are limits rather than exact numbers.

The labels stand for the following.
B1: tRNA (parent)
chain: GUUCCGUUGGCGUAAUGGUAACGCGUCUCCCUCCUAAGGAGAAGACUGCGGGUUCGAGUCCCGUACGGAACG

The variants in the data set derive from B1. Put plainly: yeast fitness relative to wild type (ratio to wild type); higher = fitter; tRNA-Arg(CCU), competitive growth, 37 C, YPD. A digest of the protocol:
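Amplicons of the tRNA-Arg(CCU) gene were sequenced, 100-nucleotide paired-end, from the start population and from each end population of a pooled yeast competition. The competition, in six parallel replicates, lasted 24 hours in YPD at 37°C. Fitness relative to wild type was calculated from changes in genotype frequencies. Genotypes had to have ≥ 100 starting reads, and estimates < 0.5 were set to 0.5.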
As for C11U C46U U59C, the yeast fitness was determined as 0.767.
As for C11U U16A C55A, the yeast fitness was at most 0.5.
As for C11U G17A G48A G51C C60A U64C, the yeast fitness is 0.623.
For the variant C11U C30U C34G G68C, the yeast fitness was at most 0.5.
The figure for C11U G12C U26C A40U A57U is 0.612; for C11U C31A G67A it is at most 0.5; for C11U C30A G51A G67A it is at most 0.5.
The figure for C11U C31A A42G C55A is at most 0.5.
The figure for C11U A43U A70U is 0.764; for C11U G18C C29A G67C it is at most 0.5.
On to C11U C49U A70C, for which the yeast fitness was found to be 0.672.
With C11U U59A A69C, the yeast fitness turned out to be 0.537.
The figure for G12A A14C A20C A42G G44A is at most 0.5; for C11U G25C C31U it is 0.679; for C11U U13C A43C it is 0.682.
Take C11U A36U C60A: the yeast fitness was at most 0.5.
The figure for C11U G12A C24U C34G is at most 0.5.
The figure for C11U U13A C46G C62G is at most 0.5.
As for C11U G52A, the yeast fitness stood at 0.827.
The figure for C11U G52C is 0.707; for C11U U59A C60U it is 0.543; for C11U U26G U32A A43C U53C A70U it is at most 0.5.
The figure for C11U C30A U35A G38A C61G is at most 0.5; for C11U C33G A36U A42G it is at most 0.5.
The figure for C11U U19G C27U C29G is at most 0.5.
As for C11U G50A C66A, the yeast fitness is at most 0.5.
Take C11U C31G C34G A43U C61U A65U: the yeast fitness is at most 0.5.
The figure for C11U G17C A20C is at most 0.5; for C11U U16C U26C A45C C46U it is at most 0.5; for C11U C60G it is 0.607.
In the case of C11U U16C G25A, the yeast fitness was determined as 0.9.
The figure for C11U U19C U59C C61A is at most 0.5.
In the case of C11U A57U A69U, the yeast fitness was 0.613.
The figure for C11U G23C G58A A70U is 0.541; for C11U C22U G44C it is 0.553.
The figure for C11U G12A C31U U53C G63A A65C is at most 0.5; for C11U A42U A43G G52C C60G it is at most 0.5; for C11U A36G G48C A65C it is 0.675.
The figure for C11U C22G C34A C49U is at most 0.5.
As to C11U A37C G56A, the yeast fitness is at most 0.5.
The figure for C11U U13A G25A U28A C31A A43C C60G C61G C62U is 0.581; for C11U U32G C62A it is 0.618; for C11U A45U G58C A69C it is at most 0.5.
For the variant C11U C34G A37U, the yeast fitness was at most 0.5.
Consider C11U G12A A14G U53C, for which the yeast fitness is at most 0.5.
In the case of C11U C31A A57C, the yeast fitness is at most 0.5.
Consider C11U G50A G63A A65U, for which the yeast fitness was at most 0.5.
For C11U C34U G38A G44C, the yeast fitness came out at 0.541.
Regarding C11U U16C U19C, the yeast fitness amounted to 0.929.
For the variant C11U A21U, the yeast fitness worked out at 1.02.
As to C11U C33U A36G G39A G44A C55G U59C, the yeast fitness is at most 0.5.
The figure for C11U C34G C55G U59C C60U G67U is at most 0.5.
The figure for C11U U53C is 0.652; for C11U C49G it is 0.892.
C11U C31G A43C: the yeast fitness was determined as 0.654.
The figure for C11U A37C C46G C60U C61A is 0.536; for C11U C29U G39A it is 0.619.
For C11U U35C A70G, the yeast fitness stood at 0.641.
Turning to C11U C55A U64C, the yeast fitness is at most 0.5.
The figure for C11U C27G A36G G63C C66U is at most 0.5; for C11U U28C G44C U64C it is at most 0.5.
With C11U C29U C55U, the yeast fitness was at most 0.5.
On to C11U C24G C27G G52A, for which the yeast fitness amounted to 0.551.
The figure for C11U C46G is 0.986.
Take C11U A21G U64C: the yeast fitness was determined as 0.945.
C11U C31U A65C: the yeast fitness was found to be 0.52.
In the case of C11U C22G U28A C31G C55A G68C, the yeast fitness is at most 0.5.
The figure for C11U A36C C46G is at most 0.5.
The figure for C11U C31G is 0.791; for C11U U13A A57U U64G A65G it is at most 0.5.
The figure for C11U C24G C33A A40C is 0.955.
Turning to C11U A45C C49U, the yeast fitness was 0.765.
On to C11U C34G A42C, for which the yeast fitness is at most 0.5.
In the case of C11U U32A C34U, the yeast fitness was at most 0.5.
The figure for C11U C22A C31U G68C is at most 0.5; for C11U A40U G67A it is at most 0.5; for C11U A43C G68A it is 0.545.
The figure for C11U A43U C66U is 0.555.
As for C11U G50A A69C, the yeast fitness was 0.522.
Regarding C11U C29A U59G, the yeast fitness is at most 0.5.
As to C11U C29U G67A, the yeast fitness is 0.57.
On to C11U U19C G67C, for which the yeast fitness was 0.566.
As to C11U C33G, the yeast fitness stood at 0.734.
On to C11U C33U, for which the yeast fitness stood at 0.724.
The figure for C11U C31G C34G A43U G68C A69G is 0.532.
The figure for C11U G23A is 0.952; for C11U C30U U47A G67C it is at most 0.5; for C11U G25C A40U C49U it is at most 0.5.
Take C11U C29G C33U: the yeast fitness is at most 0.5.
The figure for C11U G25C A40U C49G G63C is at most 0.5; for C11U G25A it is 0.867.
As for C11U G41A G58A, the yeast fitness is 0.768.
As for C11U G56A, the yeast fitness is 0.901.
With C11U U13A A40C U64C, the yeast fitness is at most 0.5.
The figure for C11U A36G G44A C46U is 0.993; for C11U G56A G67U it is 0.526; for C11U A45C U59C it is at most 0.5.
Regarding C11U G17A U35A G38A C61G, the yeast fitness is at most 0.5.
With C11U C33U A70U, the yeast fitness was 0.612.
The figure for C11U A42C A69U is 0.773; for C11U G12A C31U U53C A69U it is at most 0.5; for C11U A37C C66U it is 0.611.
C11U U19G A65C: the yeast fitness stood at 0.696.
The figure for C11U C24G C33A A40C U53C is 0.626; for C11U A21U A43C G68C it is at most 0.5; for C11U A40U C46U it is 0.637.
In the case of C11U A40U C46A, the yeast fitness is 0.74.
Regarding C11U C49U C61G A65C, the yeast fitness was determined as 0.534.
The figure for C11U A57U A70C is 0.512.
The figure for C11U U19A U32A A37U is at most 0.5; for C11U G38A A40U G52C it is 0.568; for C11U U19G A69U it is 0.782.
The figure for C11U G12A is 0.998.
Turning to C11U C55A C62U, the yeast fitness was at most 0.5.
The figure for C11U C30A C49U G67U is at most 0.5.
The figure for C11U C49G A57G is at most 0.5.
The figure for C11U A42U is 0.897; for C11U C22G C29G G41A it is at most 0.5.
Take C11U U16C U28C A43C: the yeast fitness is at most 0.5.
The figure for C11U C29G C31U G58U A65G G67A is at most 0.5.
The figure for C11U U19C A20U A42C A65C A69U is at most 0.5; for C11U C29U C61U U64C it is at most 0.5; for C11U U13A C22G C24A C46G C55U it is at most 0.5.
The figure for C11U C33U A43G is 0.595.
For the variant C11U C22A, the yeast fitness stood at 0.882.
The figure for C11U C31U C60A U64A is at most 0.5.
The figure for C11U C34U G48A is at most 0.5.
The figure for C11U C31G U64G A69G is 0.842; for C11U G18C C24G C46A it is 0.537.
Consider C11U A43U, for which the yeast fitness stood at 0.907.
With C11U A43C, the yeast fitness was found to be 0.686.
The figure for C11U C30A C55G A57C is at most 0.5; for C11U U19C C22G G25C C33U G39C C62G it is at most 0.5.
As for C11U C30A G39A U47A G63C, the yeast fitness is at most 0.5.
Regarding C11U G18C C33G G44A C46G C66U, the yeast fitness was 0.606.
The figure for C11U U53C A57C is at most 0.5.
The figure for C11U G44C is 0.974.
With C11U G44A, the yeast fitness was 1.03.
Take C11U C29G C33U G39U C60U A65U A69U: the yeast fitness was at most 0.5.
The figure for C11U C30G is 0.694; for C11U U28A it is 0.682.
Regarding C11U U26A A36U, the yeast fitness was at most 0.5.
Take C11U G39C: the yeast fitness was determined as 0.68.
Take C11U C24G C61A G67A: the yeast fitness is at most 0.5.
The figure for C11U U28C C29G C60A is at most 0.5; for C11U G25C C29G A43G C49G it is 0.546; for C11U A43G A57U it is 0.568.
C11U G48A G51C C60A U64C: the yeast fitness came to 0.887.
For C11U C27U C31U A36C G44C A45G G56C, the yeast fitness was at most 0.5.
With C11U C27U C46U A57U, the yeast fitness stood at 0.647.
Regarding C11U U13C A15G C46A, the yeast fitness was determined as 0.631.
Consider C11U C24G C29U G50A G58C G63A C66U G68A, for which the yeast fitness is at most 0.5.
The figure for C11U U35C G44A is 0.727; for C11U C31G C34G A43U G68C it is 0.571; for C11U C22U U54C it is 0.639.
Take C11U U47A: the yeast fitness amounted to 0.808.
The figure for C11U C22U G38A U54C is at most 0.5.
The figure for C11U G51C U59G is 0.534; for C11U C24U it is 0.852.
The figure for C11U C24A is 0.606; for C11U U28C C29G A57G it is at most 0.5; for C11U C34G it is 0.591.
Consider C11U U47C A57G A69U, for which the yeast fitness was determined as 0.565.
The figure for C11U C22U G44C U64G is 0.534.
The figure for C11U C33G U47A U64G is 0.552; for C11U G18C C31A it is at most 0.5.
The figure for C11U C29U U35C is at most 0.5.
